Measurements taken from ChEMBL document CHEMBL4033721, “Design, synthesis and evaluation of indole-2-carboxamides with pan anti-mycobacterial activity” (Bioorg Med Chem, 2017).
Converted amounts (≈) assume the structure as drawn.

How the values were obtained:
[1] = test system: Mycobacteroides abscessus; assay: Antimycobacterial activity against Mycobacterium abscessus ATCC 19977 after 8 days by resazurin microtiter based colorimetric assay; type: functional; details: ATCC 19977, 192 h
How it was run: (§1)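 Resazurin microtiter plate MIC, read by visual scan for growth, in Mueller Hinton II broth. Strains include clinical isolates of M. abscessus complex, M. chelonae, M. avium, M. intracellulare, M. xenopi, P. aeruginosa PAO-1 and S. aureus ATCC 25923.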

[2] = test system: Mycobacteroides abscessus; assay: Antimycobacterial activity against Mycobacterium abscessus isolate DCI 21 after 8 days by resazurin microtiter based colorimetric assay; type: functional; details: isolate DCI 21, 192 h; how it was run: as §1
[3] = Antimycobacterial activity against Mycobacterium massiliense isolate CIP108297 after 8 days by resazurin microtiter based colorimetric assay; type: functional, Mycobacterium abscessus subsp. massiliense; details: Mycobacteroides abscessus, isolate CIP108297, 192 h; how it was run: as §1
[4] = Antimycobacterial activity against Mycobacterium massiliense isolate CRM0019 after 8 days by resazurin microtiter based colorimetric assay; type: functional, Mycobacterium abscessus subsp. massiliense; details: Mycobacteroides abscessus, isolate CRM0019, 192 h; how it was run: as §1
[5] = Antimycobacterial activity against Mycobacterium bolletii ATCC 14472 after 8 days by resazurin microtiter based colorimetric assay; type: functional; details: Mycobacteroides abscessus, ATCC 14472, 192 h; how it was run: as §1
Mycobacteroides chelonae = assay: Antimycobacterial activity against Mycobacterium chelonae ATCC 35752 after 8 days by resazurin microtiter based colorimetric assay; type: functional; details: ATCC 35752, 192 h; how it was run: as §1
[6] = test system: Mycobacterium tuberculosis; assay: Antimycobacterial activity against Mycobacterium tuberculosis H37Rv MC2-6206 after 8 days by resazurin microtiter based colorimetric assay; type: functional; details: H37Rv MC2-6206, 192 h
How it was run: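 MIC was measured by resazurin microtiter colorimetric assay with visual growth scoring. Medium was 7H9-ADC–0.05% tyloxapol with 0.2% casaminoacids, 48 µg/ml pantothenate and 50 µg/ml L-leucine.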

[7] = test system: Mycolicibacterium smegmatis; assay: Antimycobacterial activity against Mycobacterium smegmatis isolate MC2 155 after 8 days by resazurin microtiter based colorimetric assay; type: functional; details: str. MC2 155, 192 h
Mycobacterium avium = assay: Antimycobacterial activity against Mycobacterium avium isolate 104 after 8 days by resazurin microtiter based colorimetric assay; type: functional; details: isolate 104, 192 h
How it was run: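 M. avium 104 MICs were read by resazurin microtiter colorimetric assay in 96-well plates, with growth scored visually, in Mueller Hinton II medium.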

[8] = test system: Mycobacterium avium-intracellulare; assay: Antimycobacterial activity against Mycobacterium avium-intracellulare isolate 1956 after 8 days by resazurin microtiter based colorimetric assay; type: functional; details: isolate 1956, 192 h; how it was run: as §1
Mycobacterium xenopi = assay: Antimycobacterial activity against wild type Mycobacterium xenopi isolate 4042 after 8 days by resazurin microtiter based colorimetric assay; type: functional; details: isolate 4042, 192 h; how it was run: as §1
Pseudomonas aeruginosa = assay: Antibacterial activity against Pseudomonas aeruginosa PAO1 after 8 days by resazurin microtiter based colorimetric assay; type: functional; details: PAO1, 192 h; how it was run: as §1
Staphylococcus aureus = assay: Antibacterial activity against Staphylococcus aureus ATCC 25923 after 8 days by resazurin microtiter based colorimetric assay; type: functional; details: ATCC 25923, 192 h; how it was run: as §1
[9] = test system: Mycobacteroides abscessus; assay: Bactericidal activity against Mycobacterium abscessus after 8 days by resazurin microtiter based colorimetric assay; type: functional
How it was run: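 MBC90 found by subculturing from the MIC wells onto 7H11 agar. Value is the lowest concentration cutting CFU by 90% versus the inoculum.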

[10] = Cytotoxicity against human THP1 cells assessed as reduction in cell viability after 3 days by CellTiter-Glo based luminescence assay; details: THP-1 cells, read-out: TD50
How it was run: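 THP-1 cells in complete RPMI, made macrophage-like with 80 nM PMA overnight at 37°C, 5% CO2, then seeded and cultured 24 h. Cells got 10-point DMSO serial dilutions (top 50 µM, final DMSO 0.5%) for 3 days, with staurosporine as control. Viability read by CellTiter-Glo luminescence. IC50 (50% viability) came from a Levenberg–Marquardt curve fit.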

[11] = Selectivity index, ratio of TD50 for human THP1 cells to MIC for Mycobacterium abscessus isolate DCI 21; type: toxicity; details: THP-1 cells, read-out: Selectivity Index
How it was run: (§2)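 Ratio of THP-1 cytotoxicity to resazurin-assay MIC. Cytotoxicity: THP-1 cells were differentiated with 80 nM PMA overnight, plated for 24 h, then given 10-point DMSO dilutions (top 50 μM, 0.5% final DMSO) for 3 days at 37°C, 5% CO₂. ATP luminescence was read, with a staurosporine control. IC₅₀ = concentration giving 50% viability, from a Levenberg–Marquardt curve fit.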

[12] = Selectivity index, ratio of TD50 for human THP1 cells to MIC for Mycobacterium massiliense isolate CRM0019; type: toxicity; details: THP-1 cells, read-out: Selectivity Index; how it was run: as §2
[13] = Selectivity index, ratio of TD50 for human THP1 cells to MIC for Mycobacterium bolletii ATCC 14472; type: toxicity; details: THP-1 cells, read-out: Selectivity Index; how it was run: as §2
[14] = Selectivity index, ratio of TD50 for human THP1 cells to MIC for Mycobacterium chelonae ATCC 35752; type: toxicity; details: THP-1 cells, read-out: Selectivity Index; how it was run: as §2
[15] = Selectivity index, ratio of TD50 for human THP1 cells to MIC for Mycobacterium tuberculosis H37Rv MC2-6206; type: toxicity; details: THP-1 cells, read-out: Selectivity Index; how it was run: as §2
[16] = test system: Mycobacterium abscessus subsp. massiliense; assay: Inhibition of MmpL3 in Mycobacterium massiliense isolate 1513 assessed as reduction in trehalose monomycolate by measuring decrease in mycolic acid transfer to cell envelope after 16 hrs using [1,2-14C]acetate labeled compounds by TLC analysis
How it was run: (§3)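 Lipids were run on TLC in CHCl3:CH3OH:H2O 20:4:0.5. Cell wall-bound MAMEs were run in n-hexane:ethyl acetate 95:5, developed three times. Phosphorimaging read-out gave TMM/TDM ratios and MAME radioactivity relative to untreated control.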

[17] = test system: Mycobacterium abscessus subsp. massiliense; assay: Inhibition of MmpL3 in Mycobacterium massiliense isolate 1513 assessed as reduction in arabinogalactan after 16 hrs using [1,2-14C]acetate labeled compounds by TLC analysis; how it was run: as §3
[18] = test system: Mycobacterium abscessus subsp. massiliense; assay: Inhibition of MmpL3 in Mycobacterium massiliense isolate 1513 assessed as reduction in trehalose dimycolate after 16 hrs using [1,2-14C]acetate labeled compounds by TLC analysis; how it was run: as §3

Compound | MIC [1] [µg/mL] | MIC [2] [µg/mL] | MIC [3] [µg/mL] | MIC [4] [µg/mL] | MIC [5] [µg/mL] | MIC (Mycobacteroides chelonae) [µg/mL] | MIC [6] [µg/mL] | MIC [7] [µg/mL] | MIC [8] [µg/mL] | MIC (Mycobacterium xenopi) [µg/mL] | MIC (Pseudomonas aeruginosa) [µg/mL] | MIC (Staphylococcus aureus) [µg/mL] | CC50 at 72 h [10] [µg/mL] | selectivity ratio [11] | selectivity ratio [12] | selectivity ratio [13] | selectivity ratio [14] | selectivity ratio [15] | inhibition [16] | inhibition [17] | also measured
C[C@@H]1[C@H]2C[C@@H](C[C@H]1NC(=O)c1cc3ccccc3[nH]1)C2(C)C | 0.12 (≈ 0.405 µM) | 0.5 (≈ 1.69 µM) | 0.06 (≈ 0.202 µM) | 0.06 (≈ 0.202 µM) | 0.12 (≈ 0.405 µM) | < 0.06 | 0.05 (≈ 0.169 µM) | 0.78 (≈ 2.63 µM) | 8 (≈ 27 µM) | 0.5 to 1 (≈ 1.69 to 3.37 µM) | > 160 | 40 (≈ 135 µM) | 11.3 (≈ 38.1 µM) | 22.6 | 188 | 92 | > 188 | 226 | Dose-dependent effect | Dose-dependent effect | MIC (Mycobacterium avium): 8 µg/mL (≈ 27 µM); MBC90 [9]: 0.06 µg/mL (≈ 0.202 µM); inhibition [18]: Dose-dependent effect
O=C(NC12CC3CC(CC(C3)C1)C2)c1cc2ccccc2[nH]1 | 0.25 (≈ 0.849 µM) | 0.25 (≈ 0.849 µM) | 0.5 (≈ 1.7 µM) | 0.25 (≈ 0.849 µM) | 0.25 (≈ 0.849 µM) | 0.25 (≈ 0.849 µM) | 0.2 (≈ 0.679 µM) | 1.56 (≈ 5.3 µM) | 8 (≈ 27.2 µM) | 0.5 to 1 (≈ 1.7 to 3.4 µM) | > 160 | > 160 | > 14.7 | > 58 | > 58 | > 58 | > 58 | > 73 | Dose-dependent effect | Dose-dependent effect | MIC (Mycobacterium avium): 8 µg/mL (≈ 27.2 µM); inhibition [18]: Dose-dependent effect
Cc1cc(C)c2cc(C(=O)NC3CCCCCCC3)[nH]c2c1 | 0.063 (≈ 0.211 µM) | 0.0078 (≈ 0.0261 µM) | 0.031 (≈ 0.104 µM) | 0.0078 (≈ 0.0261 µM) | 0.0039 (≈ 0.0131 µM) | 0.063 (≈ 0.211 µM) | 0.0195 (≈ 0.0653 µM) | 0.313 to 0.625 (≈ 1.05 to 2.09 µM) | 1 (≈ 3.35 µM) | 0.25 (≈ 0.838 µM) | > 160 | > 160 | > 14.9 | > 1910 | > 1910 | > 3820 | > 236 | > 764 | Dose-dependent effect | Dose-dependent effect | MBC90 [9]: 0.015 µg/mL (≈ 0.0503 µM); inhibition [18]: Dose-dependent effect
Cc1cc(C)c2cc(C(=O)N[C@@H]3C[C@@H]4C[C@H]([C@H]3C)C4(C)C)[nH]c2c1 | 0.125 (≈ 0.385 µM) | 0.125 (≈ 0.385 µM) | 0.125 (≈ 0.385 µM) | 0.125 (≈ 0.385 µM) | 0.125 (≈ 0.385 µM) | 0.125 (≈ 0.385 µM) | 0.0195 (≈ 0.0601 µM) | 1.25 to 2.5 (≈ 3.85 to 7.7 µM) | 2 (≈ 6.16 µM) | 0.25 to 1 (≈ 0.77 to 3.08 µM) | > 160 | > 160 | > 16.2 | > 130 | > 130 | > 130 | > 130 | > 830 | Dose-dependent effect | Dose-dependent effect | MIC (Mycobacterium avium): 2 µg/mL (≈ 6.16 µM); inhibition [18]: Dose-dependent effect
